Pf gametocyte – P. falciparum stage V gametocyte viability inhibition | 150,000 compounds, 0.065% hits | inhibition, % at 10.9 µM | P. falciparum stage V gametocytes, ATP luminescence, 24 h;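 active means inhibition above the mean plus 3 SD of compounds within the control limits, set per campaign, cut at about 38% in these data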
FLuc stim CS – firefly luciferase counter-screen for stimulation assays; activation factor at 10 µM; ATPlite luciferase biochemical, luminescence, 10 min; 0 = ATP-free wells, 1 = DMSO control; AID 1027; P08659; 200,000 tested, under 10 active;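 active means luciferase activation factor, scaled between plate controls, of at least 2 with compound at 10 µM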
Target sequence (P08659 whole entry, looked up): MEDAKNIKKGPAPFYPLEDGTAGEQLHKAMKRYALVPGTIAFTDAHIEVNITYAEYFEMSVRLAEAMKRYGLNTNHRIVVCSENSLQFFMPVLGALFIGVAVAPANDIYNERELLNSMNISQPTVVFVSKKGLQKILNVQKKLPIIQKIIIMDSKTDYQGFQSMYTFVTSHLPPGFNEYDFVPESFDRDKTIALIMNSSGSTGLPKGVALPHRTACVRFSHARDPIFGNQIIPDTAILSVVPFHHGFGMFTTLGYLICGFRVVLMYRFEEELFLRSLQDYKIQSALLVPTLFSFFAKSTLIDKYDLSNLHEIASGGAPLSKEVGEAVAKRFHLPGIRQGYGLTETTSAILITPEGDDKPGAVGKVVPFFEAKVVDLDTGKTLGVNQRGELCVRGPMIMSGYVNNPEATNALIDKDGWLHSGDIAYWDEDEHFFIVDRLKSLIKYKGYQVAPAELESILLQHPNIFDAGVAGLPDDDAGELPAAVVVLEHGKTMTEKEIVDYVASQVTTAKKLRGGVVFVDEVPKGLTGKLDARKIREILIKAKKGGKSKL
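Material: luciferase plus luciferin reagent, cell-free. Medium: PBS buffer for ATP. Also added: ATP substrate, dispensed from a 10.24 µM working solution in PBS. Doses: test compounds dosed from 2 mM stocks in 100% DMSO. Incubation: 10 min post-reagent at room temperature. Technique: light output (luminescence). Read-out basis: luminescence gain marking luciferase activators.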
APP 5'UTR act – APP 5'UTR luciferase reporter activation. SH-SY5Y APP 5'UTR luciferase reporter, luminescence; zero percent = DMSO vehicle wells. activation, % at 2 µM. 190,000 compounds, 1% hits. AID 1276;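 active means activation above a set limit, based on mean plus 3 SD of controls, cut at about 140% in these data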
NF-kB expr up – compounds increasing NF-kB expression in human neuronal cells; NF-kB reporter expression; hits give high values; fold change at 12.5 µM; 190,000 compounds, 1.6% hits; in the data active means fold change above about 3.3
FLuc inh counter – inhibits firefly luciferase, flagging false hits in luciferase inhibition screens | inhibition, % at 10 µM | 200,000 compounds, 1.5% hits | AID 1006 | ATPLite firefly luciferase biochemical luminescence, 10 min | P08659;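 active means inhibition above about 50% when tested at 10 µM, limit read from the data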
STAT1 activator – STAT1 signaling activation; activation (% of control), % at 5.5 µM; NIH 3T3 STAT1-luciferase reporter, IFN-gamma, luminescence; 100% = IFN-gamma alone, no compound; 200,000 compounds, 2.6% hits;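 active means activation above the screen-wide mean activation plus 3 SD, cut at about 130% in these data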
Hits are given with their value; . = inactive; / = not tested or not shown. Compounds with a hit are over-represented: about 3.5% of the library has one in this group of screens.

SMILES	Pf gametocyte	FLuc stim CS	APP 5'UTR act	NF-kB expr up	FLuc inh counter	STAT1 activator
CCC(=O)Nc1ccc(C(=O)OCc2ccccc2Cl)cc1	.	.	.	.	.	137
CCC(C)NC(=S)N(Cc1cc2cc(C)ccc2n2nnnc12)CC(C)(C)NC(C)C (centres undefined)	.	/	/	/	/	/
O=C1CC(Cc2ccccc2)C(=O)N1Cc1ccco1 (centres undefined)	/	.	.	.	87	.
CCOC(=O)[C@H](O)[C@@H](O)c1cccc([C@H](O)[C@@H](O)C(=O)OCC)c1	.	/	/	/	/	/
Cc1ccc(OCC(=O)NNC(=O)CSc2nnc(-c3ccc(C)cc3)n2C)cc1	.	.	.	.	.	.
O=C(NCc1ccc2c(c1)OCO2)c1cc2ncc(Br)cn2n1	/	.	.	.	.	.
O=C1C(c2ccnc3ccccc23)=C(O)c2ccccc21	/	.	183	.	90	.
COc1ccccc1C1=NC(c2ccc(F)cc2)N=C1C (centres undefined)	/	.	.	.	.	131
CC(=C/c1ccc(C(C)C)cc1)/C=N/NC(=O)c1ccncc1	/	.	.	.	.	.
CN(C)c1ccc(N/C=C/C(=O)c2ccc(F)cc2)cc1	/	.	.	4.6	58	.
Clc1ccccc1-c1nc2ccccc2[nH]1	.	/	/	/	/	/
COc1cccc(-c2noc(-c3ccc(Br)o3)n2)c1	.	.	.	3.6	.	136
COc1ccc(/C=C/C(=O)c2ccccc2)c(OC)c1	/	.	236	7.7	71	147
OCCn1c(SC2CCCCC2)nc2ccccc21	.	.	.	.	.	.
CC(=O)c1cccc(NC(=S)NC(=O)c2ccc(C)cc2Cl)c1	/	.	.	.	.	131
Cc1nc(NC(=O)c2cc3c(s2)CCCCC3)sc1C(=O)N(C)C	/	.	.	.	.	132
O=C(Nc1ccc(CN2CCCCC2)cc1)Nc1ccccc1Cl	.	.	.	.	.	.
c1ccc(-c2noc(-c3cccnc3)n2)nc1	/	.	.	.	.	129
COc1ccc(C2CC(c3ccccc3)=NN2C(=O)CN2N=NC3C(=O)N(c4cccc(F)c4)C(=O)C32)cc1 (centres undefined)	/	.	.	.	.	.
Cc1ccc2nc(-c3ccccc3)c(-c3ccccc3)nc2c1	.	.	.	.	.	.
CCc1nnc(NC(=O)CSc2ccc(-c3ccc(C)cc3)nn2)s1	/	.	.	.	55.2	.
Cn1c(SCC(=O)c2ccccc2)nnc1-c1ccc(O)cc1	.	.	.	.	.	129
NNC(=O)c1csc(Cc2c(Cl)sc3ccc(Cl)cc23)n1	.	/	/	/	/	/
CN1CCOCCOCCN(C)C1=O	.	.	.	.	.	.
CCN(CC)C(=O)Oc1ccc2c(=O)c(-c3ccc(OC)cc3)coc2c1	.	.	.	.	.	143.6
SMILES	Pf gametocyte	FLuc stim CS	APP 5'UTR act	NF-kB expr up	FLuc inh counter	STAT1 activator
COc1ccc(Cl)cc1NC(=O)CNc1ccc(F)cc1C	.	.	.	.	.	.
CCN(CC)c1ccc(/C=N/NC(=O)c2cnccn2)cc1	.	.	.	.	66	132
CC1(Br)C2CCCC1C2S(=O)(=O)c1ccccc1 (centres undefined)	.	.	.	.	.	.
CCOC(=O)c1cc(C(=O)Nc2ccccc2F)nn1C	/	.	.	5.89	.	133.4
O=C(O)c1cn(Cc2cccnc2)c(=O)c2ccccc12	/	.	.	.	.	.
Cc1cccc2c1N(CCOc1ccccc1Cl)C(=O)C2=O	/	.	.	3.7	.	.
Cc1cc(N(CC(=O)NC2CC2)S(C)(=O)=O)ccc1Br	/	.	.	.	.	.
O=C(Nc1nc(-c2ccccc2)cs1)C1COc2ccccc2O1 (centres undefined)	/	.	.	.	.	.
Cc1ccc(O)c(-c2cc3ccccc3[nH]2)c1	.	.	.	.	.	.
Cn1c(SCc2ccccc2Cl)nc2ccccc21	/	.	.	.	.	141
O=C1c2ccccc2C(=O)C1c1nccc2ccccc12	/	.	.	3.6	90	.
